Published values from different studies.
Lines come from different studies, so protocols differ. pEC50, pIC50: −log10 of the molar value.
Cell line: HepG2
Observed: cell growth or viability

C=CC(=O)NC1CCN(c2ncc3ncnc(Nc4ccc(Oc5ccc6c(c5)ncn6C)c(C)c4)c3n2)CC1 — pEC50: 6.47
O=C(Nc1ccccc1)Nc1ccc(Oc2nnc(-c3ccc(Cl)cc3)c3ccccc23)cc1 — viability (MTT; 0.312 µM, 24 h): 7.03%
CC(=NNC(=O)COc1ccc2c(C)c(Cc3ccccc3)c(=O)oc2c1C)c1ccc(Br)cc1 — viability (MTT; 25 µg/mL): 44.2%
CC(=O)c1nn(-c2ccc(C)cc2)/c(=N/N=C(\C)c2ccc(NC(=O)c3ccccc3)cc2)s1 — viability (MTT; 5 µM): 6.81%
CC(=NNC(=O)c1ccccc1O)c1ccc(Nc2nnc(-c3ccc(Cl)cc3)c3ccccc23)cc1 — cell death (MTT; 2.5 µM): 62.1%
CN(C)c1cc(NC(=O)c2ccccn2)c(O)c2c1C[C@H]1C[C@H]3[C@H](N(C)C)C(O)=C(C(N)=O)C(=O)[C@@]3(O)C(O)=C1C2=O — IC50 (ATP luminescence; 72 h): 187 µg/mL
COc1ccc(-c2cc(-c3ccc(C)cc3)nc3[nH]c(=O)[nH]c(=O)c23)cc1OC — pIC50 (MTT; 48 h): 4.46
O=C(C=Cc1ccccc1)Nc1ccc(Oc2nnc(-c3ccc(Cl)cc3)c3ccccc23)cc1 — cell death (MTT; 1.25 µM): 62.6%
CCOC(=O)c1nn(-c2cccc(Cl)c2)/c(=N/N=C(\C)c2ccc(NC(=O)c3ccc(Cl)cc3)cc2)s1 — viability (MTT; 78 nM): 73.1%
O=C(Nc1ccc(Oc2nnc(-c3ccc(Cl)cc3)c3ccccc23)cc1)c1ccccc1 — viability (MTT; 10 µM, 24 h): 4.07%
CC(=O)c1nn(-c2ccccc2Cl)/c(=N/N=C(\C)c2ccc(NC(=O)c3ccccc3)cc2)s1 — viability (MTT; 1.25 µM): 5.77%
Cc1ccc(-c2cc(-c3ccc(Cl)cc3)c3c(=O)n(C)c(=O)n(C)c3n2)cc1 — pIC50 (MTT; 48 h): 5.13
CC(=O)Nc1ccc(/C(C)=N/N=c2\sc(C(C)=O)nn2-c2ccc(C)cc2)cc1 — viability (MTT; 10 µM): 48.8%
Cc1nc2ccc(CN(C)c3ccc(C(=O)N[C@@H](CCC(=O)O)C(=O)O)s3)cc2c(=O)[nH]1 — pIC50 (MTT; 48 h): 5.87
CC(=NNC(=S)Nc1ccccc1)c1ccc(Nc2nnc(-c3ccc(Cl)cc3)c3ccccc23)cc1 — viability (MTT; 0.625 µM, 24 h): 79.5%
COc1ccc(-c2cc(-c3ccc(C)cc3)nc3c2c(=O)n(C)c(=O)n3C)cc1OC — pIC50 (MTT; 48 h): 4.49
CC(=NNC(=O)c1ccncc1)c1ccc(Nc2nnc(-c3ccc(Cl)cc3)c3ccccc23)cc1 — viability (MTT; 2.5 µM, 24 h): 3.92%
CCOC(=O)c1nn(-c2cccc(Cl)c2)/c(=N/N=C(\C)c2ccc(NC(=O)c3ccccc3)cc2)s1 — viability (MTT; 0.312 µM): 3.54%
COc1ccc(-c2cc(-c3cccc(Br)c3)c3c(=O)[nH]c(=O)[nH]c3n2)cc1 — pIC50 (MTT; 48 h): 4.79
